Screening results (PubChem BioAssay)
Only a selection was taken, and hits are over-represented in it overall.
IDH1 R132H inh: inhibitors of IDH1 R132H reductase, primary screen, biochemical, plate reader, single point | diaphorase/resazurin fluorescence, 60 min | 0.18% of 70,000 active | Isocitrate dehydrogenase [NADP] cytoplasmic (Homo sapiens), O75874 | inhibition, % at 10 µM | AID 624101, 2012; in the data active = inhibition above about 34%; inconclusive = no clear call, values can overlap the other calls; inactive = below about 11%;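 note: 0% = DMSO and 100% = no enzyme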
Target sequence (O75874 whole entry R132H): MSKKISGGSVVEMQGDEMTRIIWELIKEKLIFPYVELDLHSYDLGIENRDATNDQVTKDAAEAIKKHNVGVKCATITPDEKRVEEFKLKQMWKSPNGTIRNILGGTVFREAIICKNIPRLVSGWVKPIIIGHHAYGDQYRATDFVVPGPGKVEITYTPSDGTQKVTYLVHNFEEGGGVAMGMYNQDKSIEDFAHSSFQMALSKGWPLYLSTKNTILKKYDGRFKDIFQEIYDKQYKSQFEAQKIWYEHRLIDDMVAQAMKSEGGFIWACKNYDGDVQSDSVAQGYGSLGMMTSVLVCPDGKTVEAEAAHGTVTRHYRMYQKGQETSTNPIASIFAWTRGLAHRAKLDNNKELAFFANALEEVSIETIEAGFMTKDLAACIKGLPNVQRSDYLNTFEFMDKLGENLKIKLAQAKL
KDM4C inh: inhibitors of GASC-1 (KDM4C) histone demethylase, primary screen, biochemical, single concentration HTS; GST-KDM4C 2-372, H3K9me3 peptide, LANCE TR-FRET; inhibition, % at 12.5 µM; 0.15% of 96,000 active; AID 720574, 2013;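 active = mean replicate inhibition above about 25%, with at least 55% of replicates also reaching it, limit read from the data, passing the limit was not always enough; inconclusive = only one of those two conditions met; inactive = neither condition met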
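Assay system: GST-GASC-1 enzyme fragment 2-372 | Amount: 10 nM enzyme | Medium: HEPES buffer, pH 7.5, plus ascorbate | Reagent: H3K9me3 peptide substrate, Fe(II), 2-oxoglutarate | Doses: Single-point compound screen | Incubation: 30 min demethylation and 1 h detection at room temperature | Measured by: LANCE TR-FRET, excitation 340 nm, emissions 618 and 671 nm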
T cruzi growth-1: T. cruzi intracellular proliferation inhibitors, primary screen, cell-based, beta-gal Tulahuen parasites, NIH3T3 host, luminescence; T. cruzi beta-gal in NIH3T3, GalScreen luminescence, 90 h; inhibition, % at 8.34 µM; 5.9% of 77,000 active; AID 624255, 2012;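 active = mean inhibition above about 93%, with at least 55% of replicates each passing it, limit read from the data, passing the limit was not always enough; inconclusive = only one of those two conditions holds; inactive = neither condition holds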
T cruzi growth-2: T. cruzi intracellular proliferation inhibitors, confirmation, cell-based, NIH3T3 host, beta-gal parasite, luminescence, cherry-pick. shares compounds with T cruzi growth-1. 72% of 5,600 active. inhibition, % at 8.35 µM. AID 651739, 2012. T. cruzi beta-gal in NIH3T3, GalScreen luminescence, 90 h;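 active = mean replicate inhibition above about 95% and at least 55% of replicates individually reaching it, limit read from the data; inconclusive = only one of the two criteria is met; inactive = neither criterion is met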
T cruzi growth-3: inhibitors of intracellular T. cruzi replication, confirmation, NIH3T3 host cells, beta-gal parasites, cherry-pick, set 2. AID 651740, 2012. T. cruzi beta-gal in NIH3T3, GalScreen luminescence, 90 h. shares compounds with T cruzi growth-1. 21% of 5,600 active. inhibition, % at 2.09 µM;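 active = mean inhibition above about 95%, with at least 55% of replicates also reaching it, limit read from the data; inconclusive = meets just one of the two conditions; inactive = meets neither condition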;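 note: plate controls were neutral control median for no effect and positive control median for full effect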
3T3 cytotox: cytotoxicity in mouse NIH/3T3 fibroblasts, confirmation, cytotoxicity control for T. cruzi proliferation inhibitor project, cell-based, cherry-pick, single point. shares compounds with T cruzi growth-1. NIH/3T3 viability, CellTiter-Glo ATP luminescence, 90 h. cytotoxicity (signal decrease), % at 8.35 µM. 14% of 5,600 active;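 active = mean signal decrease across replicates above about 35% based on untreated-well scatter, with enough replicates individually passing, limit read from the data; inconclusive = no rule stated though some were filed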;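 note: 0% = median of neutral control wells and 100% = median of positive control wells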
3T3 cytotox 2: NIH/3T3 fibroblast cytotoxicity, confirmation, cytotoxicity control, cell-based, cherry-pick, single point, set 2; shares compounds with T cruzi growth-1; NIH/3T3 viability, CellTiter-Glo ATP luminescence, 90 h; inhibition, % at 24.9 µM; 56% of 5,600 active; AID 651744, 2012;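 active = mean loss of cell viability signal at or above a set limit, and enough replicates individually reaching it; inconclusive = meets only the mean limit or only the replicate share; inactive = meets neither condition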;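 note: 0% = median of neutral control wells and 100% = median of positive control wells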
* hit, by the source's call.

What do the screens show for `O=C(NC1CCCC1)N1CCCCN2[C@@H](CO)[C@H](c3ccc(-c4ccccc4)cc3)[C@@H]2C1`?
KDM4C inh: -1.2; T cruzi growth-1: 113.1*; T cruzi growth-2: 95.2*; T cruzi growth-3: 43.5; 3T3 cytotox: 3.5; 3T3 cytotox 2: 94.6*

Results for CN(C)CCCNC(=O)C[C@H]1CC[C@H](NC(=O)c2ccccc2F)[C@@H](CO)O1 ?
IDH1 R132H inh: 0.0; KDM4C inh: 0.2; T cruzi growth-1: 14.7

What do the screens show for `C[C@@H]1CN([C@H](C)CO)C(=O)Cc2cc(N(C)C)ccc2O[C@@H]1CN(C)Cc1ccc(Oc2ccccc2)cc1`?
IDH1 R132H inh: 1.5; KDM4C inh: 0.6; T cruzi growth-1: 40.1

Results for COc1ccc2c3c(n(C)c2c1)[C@@H](CO)N(C(=O)C1CCCC1)CC31CCN(C(=O)c2ccncc2)CC1 ?
KDM4C inh: 0.8

Results for COC(=O)C[C@@H]1CC[C@@H]2[C@H](COc3ccc(NC(=O)Nc4ccc(C#N)cc4)cc3C(=O)N2C)O1 ?
KDM4C inh: -2.5; T cruzi growth-1: 60.9

Results for Cc1ccc(S(=O)(=O)Nc2ccc3c(c2)C(=O)N([C@@H](C)CO)C[C@H](C)[C@@H](CN(C)S(=O)(=O)c2ccc(C)cc2)OCCCC[C@H](C)O3)cc1 ?
KDM4C inh: -0.7; T cruzi growth-1: 105.7*; T cruzi growth-2: 107.7*; T cruzi growth-3: 84.7; 3T3 cytotox: -18.9; 3T3 cytotox 2: -17.0

What do the screens show for `C[C@H]1CN([C@@H](C)CO)S(=O)(=O)c2ccc(C#CC3CC3)cc2O[C@@H]1CN(C)C(=O)c1ccncc1`?
IDH1 R132H inh: 5.6; KDM4C inh: 3.3; T cruzi growth-1: 86.5

Results for Cc1ccc(S(=O)(=O)Nc2ccc3c(c2)C(=O)N([C@@H](C)CO)C[C@H](C)[C@H](CN(C)S(=O)(=O)c2ccc(C)cc2)OCCCC[C@H](C)O3)cc1 ?
KDM4C inh: 6.5; T cruzi growth-1: 104.2*; T cruzi growth-2: 104.8*; T cruzi growth-3: 84.0; 3T3 cytotox: -12.4; 3T3 cytotox 2: -7.6

Results for CC(=O)O[C@H]1[C@H](Oc2cc(O)cc(O)c2C(=O)c2cccc(O)c2)O[C@H](CO)[C@@H](OC(=O)c2ccccc2)[C@@H]1O ?
IDH1 R132H inh: -0.6

How did O=C(CN1CCOCC1)N1CCCCN2[C@H](C1)[C@@H](c1ccc(C#Cc3ccccc3)cc1)[C@@H]2CO do in these assays?
KDM4C inh: 5.8; T cruzi growth-1: 111.7*; T cruzi growth-2: 107.1*; T cruzi growth-3: 83.1; 3T3 cytotox: 23.0; 3T3 cytotox 2: 101.3*

What do the screens show for `COc1ccc(NC(=O)Nc2ccc3c(c2)C(=O)N([C@H](C)CO)C[C@@H](C)[C@H](CN(C)S(=O)(=O)c2ccc(Cl)cc2)OCCCC[C@@H](C)O3)cc1`?
IDH1 R132H inh: 1.0; KDM4C inh: -0.5; T cruzi growth-1: 115.2*; T cruzi growth-2: 104.5*; T cruzi growth-3: 101.1*; 3T3 cytotox: -5.4; 3T3 cytotox 2: 17.9

What do the screens show for `COC(=O)CC(O)(CCCC(C)(C)O)C(=O)O[C@@H]1C(OC)=C[C@]23CCCN2CCc2cc4c(cc2[C@@H]13)OCO4` (stereo not given in full)?
IDH1 R132H inh: -0.1

Results for C[C@H](O)C#Cc1ccc([C@H]2[C@H]3CN(C(=O)Nc4ccccc4)CCCCN3[C@H]2CO)cc1 ?
KDM4C inh: 1.0; T cruzi growth-1: 75.4

How did CCCNC(=O)C[C@@H]1C[C@H]2c3cc(NC(=O)Nc4ccc(OC)cc4)ccc3O[C@H]2[C@@H](CO)O1 do in these assays?
IDH1 R132H inh: 0.1; KDM4C inh: -1.1; T cruzi growth-1: 42.6

How did COCC(=O)N1CC2(CN(Cc3cccnc3)C2)c2c(n(C)c3cc(OC)ccc23)[C@H]1CO do in these assays?
KDM4C inh: -0.3

How did C[C@@H]1CN([C@@H](C)CO)C(=O)Cc2cc(NC(=O)Nc3ccccc3)ccc2O[C@H]1CN(C)C(=O)Nc1ccc(C(F)(F)F)cc1 do in these assays?
KDM4C inh: -1.9; T cruzi growth-1: 7.0

What do the screens show for `CCC(=O)Nc1ccc2c(c1)OC[C@H](C)N(C(=O)c1ccc(F)cc1)C[C@@H](C)[C@@H](OC)CN(C)C2=O`?
IDH1 R132H inh: 0.1; KDM4C inh: 1.7; T cruzi growth-1: 104.5*; T cruzi growth-2: -11.5; T cruzi growth-3: 0.6; 3T3 cytotox: -5.1; 3T3 cytotox 2: -1.5

Results for CN(C)c1ccc2c(c1)[C@H]1C[C@@H](CC(=O)NCc3ccccn3)O[C@@H](CO)[C@H]1O2 ?
IDH1 R132H inh: -2.6; KDM4C inh: 13.5; T cruzi growth-1: -30.9

How did Cc1ccc(-c2ccc3c(c2)O[C@@H](CN(C)Cc2cncnc2)[C@H](C)CN([C@H](C)CO)S3(=O)=O)cc1 do in these assays?
IDH1 R132H inh: -0.3; KDM4C inh: -1.3

How did COc1ccc(NC(=O)Nc2ccc3c(c2)C(=O)N([C@@H](C)CO)C[C@H](C)[C@@H](CN(C)S(=O)(=O)c2ccc(OC)cc2)OCCCC[C@@H](C)O3)cc1 do in these assays?
KDM4C inh: -1.1; T cruzi growth-1: 42.0

Results for COc1ccc(S(=O)(=O)Nc2ccc3c(c2)C(=O)N([C@@H](C)CO)C[C@@H](C)[C@H](CN(C)S(=O)(=O)c2ccc(Cl)cc2)OCCCC[C@@H](C)O3)cc1 ?
IDH1 R132H inh: 0.7; KDM4C inh: -1.1; T cruzi growth-1: inconclusive; T cruzi growth-2: 104.9*; T cruzi growth-3: 104.2*; 3T3 cytotox: 9.6; 3T3 cytotox 2: 32.7*

Results for CN(C)C(=O)c1cccc(-c2ccc3c(c2)[C@@H]2[C@@H](CCN2C(=O)C2CC2)[C@@H](CO)N3)c1 ?
KDM4C inh: 2.2; T cruzi growth-1: 106.2*; T cruzi growth-2: 98.8*; T cruzi growth-3: 77.1; 3T3 cytotox: -3.8; 3T3 cytotox 2: -1.4

How did COc1cccc(-c2ccc3c(c2)O[C@H](CN(C)C(=O)C2CCCCC2)[C@@H](C)CN([C@H](C)CO)S3(=O)=O)c1 do in these assays?
IDH1 R132H inh: -3.2; KDM4C inh: -2.3; T cruzi growth-1: 99.2*; T cruzi growth-2: 101.1*; T cruzi growth-3: 78.4; 3T3 cytotox: 27.8; 3T3 cytotox 2: 43.5*
